Active and inactive are the calls of the source. No cut-off for these calls is given here.
Columns and labels:
[1] = biological target: T1, Retinol-binding protein 4 (Homo sapiens, UniProt P02753); experiment: Binding affinity to His-tagged recombinant human sRBP expressed in Escherichia coli BL21(DE3) assessed as disruption of sRBP-TTR protein interaction at 1 to 100 uM after 1 hr by SDS-PAGE and silver staining method
Summary of the method: (§1)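 Compound was 100 μM, or 1, 10, 20, 50 and 100 μM for dose–response. Control was 10 μM ROH with no compound. Released free sRBP in the flow-through was analysed by SDS-PAGE; each run done at least three times.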

[2] = biological target: T1, Retinol-binding protein 4; experiment: Binding affinity to His-tagged recombinant human sRBP expressed in Escherichia coli BL21(DE3) assessed as disruption of sRBP-TTR protein interaction after 1 hr by SDS-PAGE and silver staining method; summary of the method: as §1
[3] = biological target: T1, Retinol-binding protein 4; experiment: Binding affinity to immobilized His-tagged recombinant human sRBP assessed as inhibition of sRBP and detergent treated HEK293 membrane interaction at 10 uM after 1 hr by surface plasmon resonance assay
[4] = biological target: T1, Retinol-binding protein 4; experiment: Antagonist activity at His-tagged recombinant human sRBP expressed in Escherichia coli BL21(DE3) assessed as disruption of sRBP-TTR protein interaction after 2 hr by surface plasmon resonance assay; assay type: functional
Summary of the method: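 SPR run at 25 °C on a Ni-NTA chip in HBS with 50 μM EDTA at 10 μL/min. Nickel activation, 5 min capture of 200 nM His-sRBP, 1 min compound pulse, then 5 min injection of 1 μM native untagged TTR preincubated with compound at 10 μM. Reference-surface corrected; regenerated with 0.3 mM EDTA; repeated three to five times.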

[5] = biological target: T1, Retinol-binding protein 4; experiment: Binding affinity to His-tagged recombinant human sRBP expressed in Escherichia coli BL21(DE3) assessed as disruption of sRBP-TTR protein interaction at 100 uM after 1 hr by SDS-PAGE and silver staining method relative to 10 uM ROH; summary of the method: as §1
[6] = biological target: T1, Retinol-binding protein 4; experiment: Antagonist activity at His-tagged recombinant human sRBP […] assessed as disruption of ROH-sRBP-TTR protein interaction after 2 hr by TR-FRET assay; assay type: functional
Summary of the method: (§2)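 Apo His-sRBP (P. pastoris-expressed), 5 nM, with 100 nM biotinylated native TTR, 100 nM streptavidin-APC and 1 nM europium anti-His antibody. Inhibitor held at 10 μM while ROH was titrated, in 20 mM Tris-HCl pH 7.4, 150 mM NaCl, 1 mM EDTA, 0.01% BSA, 0.02% Tween 20.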

[7] = biological target: T1, Retinol-binding protein 4; experiment: Antagonist activity at His-tagged recombinant human sRBP […] assessed as disruption of ROH-sRBP-TTR protein interaction after 2 hr by TR-FRET assay relative to control; assay type: functional; summary of the method: as §2
[8] = biological target: T1, Retinol-binding protein 4; experiment: Binding affinity to His-tagged recombinant human sRBP expressed in Pichia pastoris assessed as apparent dissociation constant after 5 mins by fluorescence spectrophotometric analysis; conditions: read-out: Kd(app)

Row | Compound | Activity [1] | Activity [2] | other results
1 | CC(C)CCC(=O)Nc1ccc(O)cc1 | inactive | – | –
2 | CC1=C(/C=C/C(C)=C/C=C/C(C)=C/C(=O)Nc2ccc(O)cc2)C(C)(C)CCC1 | – | – | Activity [3]: inactive; Activity [4]: Active; fold change (FC) [5]: 3
3 | CC(C)CC(=O)Nc1ccc(O)cc1 | inactive | – | –
4 | C=CC(=O)Nc1ccc(O)cc1 | inactive | – | –
5 | CC1=C(/C=C/C(C)=C/C=C/C(C)=C/C(=O)NCCCOc2ccccc2)C(C)(C)CCC1 | – | Active | –
6 | COCCC(=O)Nc1ccc(O)cc1 | inactive | – | –
7 | O=C(CCCCc1ccccc1)Nc1ccc(O)cc1 | inactive | – | –
8 | CCOc1ccc(NC(=O)/C=C(C)/C=C/C=C(C)/C=C/C2=C(C)CCCC2(C)C)cc1 | – | Active | –
9 | CC1=C(/C=C/C(C)=C/C=C/C(C)=C/C(=O)NCc2ccc(Oc3ccccc3)cc2)C(C)(C)CCC1 | – | Active | –
10 | COCCOc1ccc(NC(=O)/C=C(C)/C=C/C=C(C)/C=C/C2=C(C)CCCC2(C)C)cc1 | – | Active | –
11 | CCCCC(=O)Nc1ccc(O)cc1 | inactive | – | –
12 | O=C(CCCCCc1ccccc1)Nc1ccc(O)cc1 | inactive | – | –
13 | CC1=C(/C=C/C(C)=C/C=C/C(C)=C/C(=O)Nc2ccc3c(c2)OCO3)C(C)(C)CCC1 | – | Active | –
14 | COC(=O)COc1ccc(NC(=O)/C=C(C)/C=C/C=C(C)/C=C/C2=C(C)CCCC2(C)C)cc1 | – | Active | EC50 [6]: 1260 nM; Ratio EC50 [7]: 15; Kd [8]: 131 nM; Activity [3]: Active; Activity [4]: inactive
15 | CC(C)c1ccc(CCC(=O)Nc2ccc(O)cc2)cc1 | inactive | – | –
16 | COCCOCC(=O)Nc1ccc(O)cc1 | inactive | – | –
17 | CC1=C(/C=C/C(C)=C/C=C/C(C)=C/C(=O)NCc2ccc3c(c2)OCO3)C(C)(C)CCC1 | – | Active | –
18 | COc1cccc(NC(=O)/C=C(C)/C=C/C=C(C)/C=C/C2=C(C)CCCC2(C)C)c1 | – | Active | –
19 | CC(CCCC(C)CC(=O)Nc1ccc(O)cc1)CCC1C(C)CCCC1(C)C (stereo not drawn) | – | Active | –

Row | Compound | Activity [1] | Activity [2] | other results
20 | COc1cc(NC(=O)/C=C(C)/C=C/C=C(C)/C=C/C2=C(C)CCCC2(C)C)cc(OC)c1OC | – | Active | –
21 | CC(C)=CC(=O)Nc1ccc(O)cc1 | inactive | – | –
22 | CC(C)=CCC/C(C)=C/C(=O)Nc1ccc(O)cc1 | inactive | – | –
23 | COc1ccc(CC(=O)Nc2ccc(O)cc2)cc1 | inactive | – | –
24 | CC1=C(/C=C/C(C)=C/C=C/C(C)=C/C(=O)Nc2ccc(OCC(=O)NCCO)cc2)C(C)(C)CCC1 | – | Active | –
25 | CC(C)(C)CC(=O)Nc1ccc(O)cc1 | inactive | – | –
26 | COc1ccc(CCCC(=O)Nc2ccc(O)cc2)cc1 | inactive | – | –
27 | O=C(CCCc1ccccc1)Nc1ccc(O)cc1 | inactive | – | –
28 | CC(C)CCCC(=O)Nc1ccc(O)cc1 | inactive | – | –
29 | O=C(CCc1ccccc1)Nc1ccc(O)cc1 | inactive | – | –
30 | CC1=C(/C=C/C(C)=C/C=C/C(C)=C/C(=O)Nc2ccc(OCC(=O)N(C)C)cc2)C(C)(C)CCC1 | – | Active | –
31 | COc1ccc(NC(=O)/C=C(C)/C=C/C=C(C)/C=C/C2=C(C)CCCC2(C)C)cc1 | – | Active | –
32 | CC1=C(/C=C/C(C)=C/C=C/C(C)=C/C(=O)Nc2ccc(N(C)C)cc2)C(C)(C)CCC1 | – | Dose-dependent effect | EC50 [6]: 954 nM; Ratio EC50 [7]: 15; Kd [8]: 98 nM; Activity [3]: Active
33 | COc1ccc(CCC(=O)Nc2ccc(O)cc2)cc1 | inactive | – | –
34 | CC(C)(C)C(=O)Nc1ccc(O)cc1 | inactive | – | –
35 | O=C(Cc1ccccc1)Nc1ccc(O)cc1 | inactive | – | –
36 | CC1=C(/C=C/C(C)=C/C=C/C(C)=C/C(=O)Nc2ccc(OCC(=O)O)cc2)C(C)(C)CCC1 | – | Active | –
37 | CC(C)c1ccc(CCCC(=O)Nc2ccc(O)cc2)cc1 | inactive | – | –

Now from value to molecule, other results behind:

Row | Activity [1] | Activity [2] | Compound | other results
38 | – | Active | CC1=C(/C=C/C(C)=C/C=C/C(C)=C/C(=O)NCC2CC2)C(C)(C)CCC1 | –
39 | – | Active | CC1=C(/C=C/C(C)=C/C=C/C(C)=C/C(=O)N2CCOCC2)C(C)(C)CCC1 | EC50 [6]: 154 nM; Ratio EC50 [7]: 2; Kd [8]: 227 nM; Activity [3]: Active
40 | – | Active | CC1=C(/C=C/C(C)=C/C=C/C(C)=C/C(=O)N2CCS(=O)(=O)CC2)C(C)(C)CCC1 | –
41 | – | Active | CC1=C(/C=C/C(C)=C/C=C/C(C)=C/C(=O)N2CCC(O)(c3ccccc3)CC2)C(C)(C)CCC1 | –
42 | – | Active | CC1=C(/C=C/C(C)=C/C=C/C(C)=C/C(=O)N2CCN(c3ccc(C)cc3)CC2)C(C)(C)CCC1 | –
43 | – | Active | CC1=C(/C=C/C(C)=C/C=C/C(C)=C/C(=O)NCc2ccc(Cl)cc2)C(C)(C)CCC1 | –
44 | – | Active | CC1=C(/C=C/C(C)=C/C=C/C(C)=C/C(=O)Nc2ccc(OCC(=O)N3CCCCC3)cc2)C(C)(C)CCC1 | –
45 | – | Active | CC1=C(/C=C/C(C)=C/C=C/C(C)=C/C(=O)N2CCC(O)CC2)C(C)(C)CCC1 | –
46 | – | Active | COc1ccc(CNC(=O)/C=C(C)/C=C/C=C(C)/C=C/C2=C(C)CCCC2(C)C)cc1 | –
47 | – | Active | CC1=C(/C=C/C(C)=C/C=C/C(C)=C/C(=O)N2CCC(F)(F)CC2)C(C)(C)CCC1 | –
48 | – | Active | CC1=C(/C=C/C(C)=C/C=C/C(C)=C/C(=O)NCc2ccc(F)cc2)C(C)(C)CCC1 | –
49 | – | Active | CC1=C(/C=C/C(C)=C/C=C/C(C)=C/C(=O)NC2CC2)C(C)(C)CCC1 | –
50 | – | Active | CC1=C(/C=C/C(C)=C/C=C/C(C)=C/C(=O)N2CCCCC2)C(C)(C)CCC1 | –
51 | – | Active | CC1=C(/C=C/C(C)=C/C=C/C(C)=C/C(=O)N2CCCOCC2)C(C)(C)CCC1 | –
52 | – | Active | CC1=C(/C=C/C(C)=C/C=C/C(C)=C\C(=O)Nc2ccc(O)cc2)C(C)(C)CCC1 | Activity [3]: Active
53 | – | Active | CC1=C(/C=C/C(C)=C/C=C/C(C)=C/C(=O)NCC(O)CO)C(C)(C)CCC1 (stereo not drawn) | EC50 [6]: 171 nM; Ratio EC50 [7]: 2; Kd [8]: 178 nM; Activity [3]: Active

Row | Activity [1] | Activity [2] | Compound | other results
54 | – | Active | CC1=C(/C=C/C(C)=C/C=C/C(C)=C/C(=O)NCc2cccnc2)C(C)(C)CCC1 | –
55 | – | Active | CC1=C(/C=C/C(C)=C/C=C/C(C)=C/C(=O)N2CCC(Cc3ccccc3)CC2)C(C)(C)CCC1 | –
56 | – | Active | CC1=C(/C=C/C(C)=C/C=C/C(C)=C/C(=O)N2CCC(CCO)CC2)C(C)(C)CCC1 | –
57 | – | Active | CC1=C(/C=C/C(C)=C/C=C/C(C)=C/C(=O)N2CCCCCC2)C(C)(C)CCC1 | –
58 | – | Active | CC1=C(/C=C/C(C)=C/C=C/C(C)=C/C(=O)NCc2ccccc2)C(C)(C)CCC1 | –
59 | – | Active | CC1=C(/C=C/C(C)=C/C=C/C(C)=C/C(=O)NC2CCCCC2)C(C)(C)CCC1 | –
60 | – | Active | CC1=C(/C=C/C(C)=C/C=C/C(C)=C/C(=O)N2CCC(F)CC2)C(C)(C)CCC1 | –
61 | – | Active | CC1=C(/C=C/C(C)=C/C=C/C(C)=C/C(=O)N2CCC3CCCCC3C2)C(C)(C)CCC1 (stereo not drawn) | –
62 | – | Active | CC1=C(/C=C/C(C)=C/C=C/C(C)=C/C(=O)N2CCCC3CCCCC32)C(C)(C)CCC1 (stereo not drawn) | –
63 | – | Active | CC1=C(/C=C/C(C)=C/C=C/C(C)=C/C(=O)NCc2ccccn2)C(C)(C)CCC1 | –
64 | – | Active | COc1cccc(CNC(=O)/C=C(C)/C=C/C=C(C)/C=C/C2=C(C)CCCC2(C)C)c1 | –
65 | – | Active | CCOC(=O)CNC(=O)/C=C(C)/C=C/C=C(C)/C=C/C1=C(C)CCCC1(C)C | –
66 | – | Active | COc1ccccc1CNC(=O)/C=C(C)/C=C/C=C(C)/C=C/C1=C(C)CCCC1(C)C | –
67 | – | Active | CC1=C(/C=C/C(C)=C/C=C/C(C)=C/C(=O)NCCO)C(C)(C)CCC1 | EC50 [6]: 145 nM; Ratio EC50 [7]: 2; Kd [8]: 214 nM; Activity [3]: Active
68 | – | Active | CC1=C(/C=C/C(C)=C/C=C/C(C)=C/C(=O)Nc2ccccc2)C(C)(C)CCC1 | –
69 | – | Active | CC1=C(/C=C/C(C)=C/C=C/C(C)=C/C(=O)NCCC(C)(C)C)C(C)(C)CCC1 | –
